Data reported in ChEMBL document CHEMBL1158415, “Synthesis, antimicrobial activity and QSAR studies of new 2,3-disubstituted-3,3a,4,5,6,7-hexahydro-2H-indazoles” (Bioorg Med Chem Lett, 2009).

How the values were obtained:
Aspergillus niger = assay: Antifungal activity against Aspergillus niger after 7 days by tube dilution method; type: functional
Summary of the method: (§1)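 Tube dilution in Sabouraud dextrose broth, done in duplicate. DMSO test solution (10 µg/mL) is serially diluted to give 5, 2.5, 1.25, 0.625 and 0.312 µg/mL. Each tube gets 0.1 mL of spore/microbial suspension in saline, then is incubated at 25 °C for 7 d. MIC is read visually as the lowest concentration without turbidity, refined with intermediate concentrations. Fluconazole is the reference.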

Bacillus subtilis = assay: Antibacterial activity against Bacillus subtilis after 24 hrs by tube dilution method; type: functional
Summary of the method: (§2)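 Tube dilution in double strength nutrient broth-IP, done in duplicate. Test solution in DMSO (10 µg/mL) is serially diluted twofold into medium to give 5, 2.5, 1.25, 0.625 and 0.312 µg/mL. Each tube gets 0.1 mL of microbial suspension in saline, then is incubated at 37 °C for 24 h. MIC is the lowest concentration with no visible turbidity, refined by testing intermediate concentrations. Ciprofloxacin is the reference.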

Staphylococcus aureus = assay: Antibacterial activity against Staphylococcus aureus after 24 hrs by tube dilution method; type: functional; summary of the method: as §2
Pseudomonas aeruginosa = assay: Antibacterial activity against Pseudomonas aeruginosa after 24 hrs by tube dilution method; type: functional; summary of the method: as §2
Candida albicans = assay: Antifungal activity against Candida albicans after 48 hrs by tube dilution method; type: functional
Summary of the method: as §1, with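 “5 down to” for “5, 2.5, 1.25, 0.625 and”, “yeast” for “spore/microbial”, “37” for “25”, “48 h.” for “7 d.”, “is” for “is read visually as”, “preventing” for “without”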

Escherichia coli = assay: Antibacterial activity against Escherichia coli after 24 hrs by tube dilution method; type: functional; summary of the method: as §2
[1] = Octanol-water partition coefficient, log P of the compound; type: physicochemical

| Structure (SMILES) | -logMIC (Aspergillus niger) | -logMIC (Bacillus subtilis) | -logMIC (Staphylococcus aureus) | -logMIC (Pseudomonas aeruginosa) | -logMIC (Candida albicans) | -logMIC (Escherichia coli) | logP [1] |
| --- | --- | --- | --- | --- | --- | --- | --- |
| COc1ccc(C2C3CCCCC3=NN2S(C)(=O)=O)cc1 (stereo not drawn) | 2.53 | 2.53 | 2.31 | 2.49 | 2.59 | 2.39 | 2.9 |
| Cc1ccc(S(=O)(=O)N2N=C3CCCCC3C2c2ccc(Cl)cc2)cc1 (stereo not drawn) | 2.64 | 2.64 | 2.49 | 2.64 | 2.59 | 2.59 | 5.8 |
| O=S(=O)(c1ccccc1)N1N=C2CCCCC2C1c1ccc(Cl)cc1 (stereo not drawn) | 2.62 | 2.62 | 2.57 | 2.67 | 2.62 | 2.57 | 5.4 |
| COc1ccc(C2NN=C3CCCCC32)cc1 (stereo not drawn) | 2.19 | 2.01 | 2.01 | 2.19 | 2.19 | 2.06 | 3.6 |
| O=S(=O)(c1ccc(Cl)cc1)N1N=C2CCCCC2C1c1ccc(F)cc1 (stereo not drawn) | 2.64 | 2.69 | 2.64 | 2.79 | 2.59 | 2.75 | 5.1 |
| O=S(=O)(c1ccccc1)N1N=C2CCCCC2C1c1ccc(F)cc1 (stereo not drawn) | 2.55 | 2.65 | 2.55 | 2.71 | 2.6 | 2.65 | 5 |
| CS(=O)(=O)N1N=C2CCCCC2C1c1ccc(Cl)cc1 (stereo not drawn) | 2.5 | 2.54 | 2.4 | 2.5 | 2.59 | 2.4 | 3.7 |
| O=S(=O)(c1cccc2ccccc12)N1N=C2CCCCC2C1c1ccc(Cl)cc1 (stereo not drawn) | 2.67 | 2.67 | 2.53 | 2.67 | 2.73 | 2.63 | 6.4 |
| Clc1ccc(C2NN=C3CCCCC32)cc1 (stereo not drawn) | 2.27 | 2.07 | 2.07 | 2.19 | 2.27 | 2.19 | 4.4 |
| O=C(O)c1cn(C2CC2)c2cc(N3CCNCC3)c(F)cc2c1=O [CIPROFLOXACIN] | – | 2.33 | 2.03 | 2.62 | – | 2.03 | – |
| CS(=O)(=O)N1N=C2CCCCC2C1c1ccc(F)cc1 (stereo not drawn) | 2.57 | 2.57 | 2.37 | 2.52 | 2.47 | 2.47 | 3.3 |
| COc1ccc(C2C3CCCCC3=NN2S(=O)(=O)c2ccc(C)cc2)cc1 (stereo not drawn) | 2.68 | 2.63 | 2.49 | 2.58 | 2.63 | 2.58 | 5.1 |
| O=[N+]([O-])c1ccc(S(=O)(=O)N2N=C3CCCCC3C2c2ccc(Cl)cc2)cc1 (stereo not drawn) | 2.82 | 2.72 | 2.67 | 2.78 | 2.82 | 2.67 | 5.3 |
| Fc1ccc(C2NN=C3CCCCC32)cc1 (stereo not drawn) | 2.24 | 2.24 | 2.04 | 2.24 | 2.16 | 2.24 | 4 |
| COc1ccc(C2C3CCCCC3=NN2S(=O)(=O)c2ccc(Cl)cc2)cc1 (stereo not drawn) | 2.65 | 2.65 | 2.61 | 2.7 | 2.61 | 2.65 | 4.3 |
| O=[N+]([O-])c1ccc(S(=O)(=O)N2N=C3CCCCC3C2c2ccc(F)cc2)cc1 (stereo not drawn) | 2.76 | 2.76 | 2.7 | 2.81 | 2.65 | 2.76 | 4.9 |
| Cc1ccc(S(=O)(=O)N2N=C3CCCCC3C2c2ccc(F)cc2)cc1 (stereo not drawn) | 2.67 | 2.62 | 2.47 | 2.67 | 2.57 | 2.62 | 5.4 |
| O=S(=O)(c1cccc2ccccc12)N1N=C2CCCCC2C1c1ccc(F)cc1 (stereo not drawn) | 2.66 | 2.66 | 2.61 | 2.77 | 2.61 | 2.71 | 6 |
| COc1ccc(C2C3CCCCC3=NN2S(=O)(=O)c2ccc([N+](=O)[O-])cc2)cc1 (stereo not drawn) | 2.66 | 2.62 | 2.66 | 2.72 | 2.77 | 2.66 | 4.5 |
| COc1ccc(C2C3CCCCC3=NN2S(=O)(=O)c2ccccc2)cc1 (stereo not drawn) | 2.57 | 2.47 | 2.57 | 2.61 | 2.61 | 2.57 | 4.6 |
| OC(Cn1cncn1)(Cn1cncn1)c1ccc(F)cc1F [FLUCONAZOLE] | 3.16 | – | – | – | 3.16 | – | – |
| COc1ccc(C2C3CCCCC3=NN2S(=O)(=O)c2cccc3ccccc23)cc1 (stereo not drawn) | 2.62 | 2.62 | 2.53 | 2.67 | 2.62 | 2.62 | 5.6 |
| O=S(=O)(c1ccc(Cl)cc1)N1N=C2CCCCC2C1c1ccc(Cl)cc1 (stereo not drawn) | 2.71 | 2.71 | 2.61 | 2.77 | 2.77 | 2.66 | 5.9 |
